# Positions of bridges follow the written chain, without caps; N, C: chain ends. Residues, ends and D or L forms follow the SMILES beside them. No end group written: not given here.
# Legend:
# [1] = Degradation of hBNP by human lung homogenate; type: in vitro ADME; settings: 10 μM peptide; human lung homogenate 90 μg protein 150 μL buffer; Tris 50 mM pH 7.5 with 0.1% BSA; 37°C; 10 min; LCMS
# murine GC‐A = molecular target: T1, murine GC‐A (Mus musculus, UniProt P18293); assay: cGMP formation in GC‐A‐transfected HEK293 cells; type: cell-based; settings: 1 μM peptide, 5 min; cGMP ELISA; n = 3 in triplicates
# T1 sequence (P18293 29-1057): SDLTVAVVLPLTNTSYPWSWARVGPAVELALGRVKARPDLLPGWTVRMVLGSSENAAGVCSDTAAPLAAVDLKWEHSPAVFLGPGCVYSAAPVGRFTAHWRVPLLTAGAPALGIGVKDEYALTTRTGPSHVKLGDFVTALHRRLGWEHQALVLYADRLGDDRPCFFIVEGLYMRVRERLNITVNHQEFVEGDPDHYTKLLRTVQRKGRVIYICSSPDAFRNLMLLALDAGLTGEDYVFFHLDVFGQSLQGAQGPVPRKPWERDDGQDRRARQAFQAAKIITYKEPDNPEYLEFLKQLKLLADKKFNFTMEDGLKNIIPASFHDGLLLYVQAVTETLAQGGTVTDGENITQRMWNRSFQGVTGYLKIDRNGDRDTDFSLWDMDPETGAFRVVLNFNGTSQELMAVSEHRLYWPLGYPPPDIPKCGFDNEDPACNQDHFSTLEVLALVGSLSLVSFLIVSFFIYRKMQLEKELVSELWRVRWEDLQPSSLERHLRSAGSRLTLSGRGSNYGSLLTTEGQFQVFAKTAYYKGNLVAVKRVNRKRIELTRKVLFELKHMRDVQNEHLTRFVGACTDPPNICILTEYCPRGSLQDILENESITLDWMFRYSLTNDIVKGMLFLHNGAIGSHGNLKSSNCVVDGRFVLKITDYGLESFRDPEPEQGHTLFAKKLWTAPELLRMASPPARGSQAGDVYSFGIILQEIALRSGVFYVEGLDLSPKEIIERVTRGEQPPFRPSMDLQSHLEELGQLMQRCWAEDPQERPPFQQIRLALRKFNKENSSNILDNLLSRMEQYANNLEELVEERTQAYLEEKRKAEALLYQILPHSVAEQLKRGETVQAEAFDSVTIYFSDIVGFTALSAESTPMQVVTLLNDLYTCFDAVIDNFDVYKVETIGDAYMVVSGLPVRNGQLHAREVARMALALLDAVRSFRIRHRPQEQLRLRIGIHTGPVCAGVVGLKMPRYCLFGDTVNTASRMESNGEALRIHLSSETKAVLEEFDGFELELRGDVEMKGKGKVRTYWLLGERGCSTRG
# Summary of the method: (§1)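 HEK293 cells in DMEM/10% FBS were transfected with murine GC‐A or GC‐B plasmid (PolyFect, DMEM/0.5% FBS); empty‐plasmid cells served as controls. After 24 h, cells were exposed to 1 μM peptide or Tris vehicle for 5 min, washed in cold HBSS and lysed. cGMP was measured by ELISA (405 nm, 570 nm correction) in pmol/mL; n = 3 in triplicates.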
# [2] = test system: spontaneously hypertensive rats; assay: Cardiac ANP and BNP mRNA by real time PCR in spontaneously hypertensive rats; type: in vivo, rat; settings: SHR; 3 days administration; RT‐PCR, relative to saline treated rats; n = 6
# Summary of the method: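 After 3 days of subcutaneous osmotic minipump infusion (300 ng kg‐1 min‐1; saline controls) in male 12‐week SHR, cardiac RNA was isolated. 1 μg RNA was reverse‐transcribed and SYBR Green qPCR run with rat ANP and BNP primers. Melting curves checked product purity. Values are relative to saline‐treated rats; n = 6 per group.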
# C57B/L6J mice = assay: Plasma cGMP after bolus injection in normotensive mice; type: in vivo, mouse; settings: plasma taken after 4 min haemodynamic measurement, cGMP ELISA
# Summary of the method: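 Male 16‐week C57B/L6J mice (randomised, blinded) were anaesthetised with isoflurane, ventilated and kept at about 37°C, with a carotid pressure catheter and jugular cannula. After a 10‐min baseline, an i.v. bolus of 1.67 nmol peptide g‐1 or saline was given and haemodynamics followed for 4 min. EDTA blood was then taken by LV puncture. Plasma cGMP was ELISA‐measured after 95% ethanol extraction; n = 7 per peptide, 5 saline.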
# [3] = test system: spontaneously hypertensive rats; type: in vivo, rat
# [4] = test system: GC‐A and GC‐B double‐transfected HEK cells; assay: Dose–response of cGMP in GC‐A and GC‐B double‐transfected HEK cells; type: cell-based, mouse; settings: compared to BNP1‐32
# Summary of the method: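 HEK293 cells were transfected with both murine GC‐A and GC‐B plasmids and used 24 h later. Cells were stimulated for 5 min with peptide at graded concentrations in Tris vehicle, washed in cold HBSS and lysed. cGMP was quantified by ELISA (405/570 nm). EC50 came from a sigmoidal dose–response fit, and curves were compared by two‐way ANOVA.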
# murine GC‐B = molecular target: T2, murine GC‐B (Mus musculus, UniProt Q6VVW5); assay: cGMP formation in GC‐B‐transfected HEK293 cells; type: cell-based; settings: 1 μM peptide, 5 min; cGMP ELISA; n = 3 in triplicates
# T2 sequence (Q6VVW5 17-1047): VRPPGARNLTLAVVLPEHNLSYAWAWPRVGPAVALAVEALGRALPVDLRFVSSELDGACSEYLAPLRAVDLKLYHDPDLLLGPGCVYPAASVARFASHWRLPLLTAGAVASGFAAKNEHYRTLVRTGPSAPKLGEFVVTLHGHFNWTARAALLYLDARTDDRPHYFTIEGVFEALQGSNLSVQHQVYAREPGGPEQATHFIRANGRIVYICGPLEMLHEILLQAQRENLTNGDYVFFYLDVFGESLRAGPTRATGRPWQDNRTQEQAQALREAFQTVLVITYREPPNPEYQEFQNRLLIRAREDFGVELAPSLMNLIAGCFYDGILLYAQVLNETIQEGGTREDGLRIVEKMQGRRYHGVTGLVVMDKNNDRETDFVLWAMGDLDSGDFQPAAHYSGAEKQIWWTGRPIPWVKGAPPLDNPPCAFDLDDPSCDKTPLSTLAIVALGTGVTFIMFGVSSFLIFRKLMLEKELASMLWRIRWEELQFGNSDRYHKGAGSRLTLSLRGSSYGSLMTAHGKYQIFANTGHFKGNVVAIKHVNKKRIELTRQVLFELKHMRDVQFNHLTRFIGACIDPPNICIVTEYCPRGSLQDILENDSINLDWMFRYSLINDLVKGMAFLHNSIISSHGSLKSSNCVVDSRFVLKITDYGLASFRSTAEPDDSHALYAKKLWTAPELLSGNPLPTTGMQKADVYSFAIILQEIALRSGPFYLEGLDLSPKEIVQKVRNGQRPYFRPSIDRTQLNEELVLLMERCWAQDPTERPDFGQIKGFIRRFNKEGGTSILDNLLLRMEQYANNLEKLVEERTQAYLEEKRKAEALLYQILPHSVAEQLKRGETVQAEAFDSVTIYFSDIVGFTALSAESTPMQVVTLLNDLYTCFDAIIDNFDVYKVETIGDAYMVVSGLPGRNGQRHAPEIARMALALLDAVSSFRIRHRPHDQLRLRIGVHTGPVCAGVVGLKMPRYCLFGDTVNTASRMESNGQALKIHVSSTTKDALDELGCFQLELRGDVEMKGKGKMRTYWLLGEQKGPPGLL
# Summary of the method: as §1
molecule,measurement,setting,value
human BNP1‐32: mature human BNP1‐32,Degradation of hBNP1‐32 in human lung homogenate,[1],decreased peak area
CC[C@H](C)[C@@H]1NC(=O)[C@H](CCCNC(=N)N)NC(=O)[C@H](CC(=O)O)NC(=O)[C@H]([C@@H](C)CC)NC(=O)[C@H](CCCCN)NC(=O)[C@H](Cc2c[nH]cn2)NC(=O)CNC(=O)[C@H](Cc2ccccc2)NC(=O)[C@@H](NC(=O)[C@H](CO)NC(=O)[C@H](CO)NC(=O)[C@@H](NC(=O)[C@H](Cc2c[nH]cn2)NC(=O)[C@@H](NC(=O)[C@@H](NC(=O)[C@H](CCCCN)NC(=O)[C@H](CO)NC(=O)[C@@H](N)CC(N)=O)C(C)C)[C@@H](C)O)[C@@H](C)CC)CSSC[C@@H](C(=O)N[C@@H](CC(N)=O)C(=O)N[C@@H](C)C(=O)N[C@@H](CC(C)C)C(=O)N[C@@H](CCCCN)C(=O)O)NC(=O)CNC(=O)[C@H](CC(C)C)NC(=O)[C@H](CCCNC(=N)N)NC(=O)[C@H](CO)NC(=O)[C@H](C(C)C)NC(=O)[C@H](CO)NC(=O)CNC1=O [BNP1‐30] (H-NSKVTHISSCFGHKIDRIGSVSRLGCNALK-OH; disulfide 10-26; N-terminus assumed),cGMP formation in GC‐A‐transfected HEK293 cells,murine GC‐A,significantly higher
same,Cardiac ANP mRNA,[2],more pronounced
same,Cardiac BNP mRNA levels,[2],significantly reduced
same,Increase in plasma cGMP levels compared to BNP1‐32 treated animals,C57B/L6J mice,more pronounced increase
same,Lowering of SBP,"[3]; SHR, osmotic minipump 300 ng kg^‐1 min^‐1 for 3 days, versus saline group",16%
same,Reduction of systolic BP (abstract),"[3]; model of severe hypertension, 3‐day infusion",30 mmHg
same,Efficiency in dose‐response curves of double‐transfected HEK293 cells,[4],more efficient
same,Stimulation of GC‐B in transfected HEK293 cells,murine GC‐B,much more pronounced effect
same,cGMP effect on GC‐B transfected cells in comparison to BNP1‐32,murine GC‐B,3 fold
"murine ANP: murine atrial natriuretic peptide (SLRRSSCFGGRIDRIGAQSGLGCNSFRY; disulfide 7-23 (inferred); ends not checked; UniProt P05125 123-150, looked up)",cGMP formation in GC‐A‐transfected HEK293 cells,murine GC‐A,stimulated their native receptor GC‐A
"BNP1‐32: murine B‐type natriuretic peptide 1‐32, synthesised by Biosyntan (SQGSTLRVQQRPQNSKVTHISSCFGHKIDRIG; Brain natriuretic peptide 45; UniProt P40753 77-108, looked up, fragment)",cGMP formation in GC‐A‐transfected HEK293 cells,murine GC‐A,stimulated their native receptor GC‐A
